Where two headings read alike, the source gives them in different places.
How the values were obtained:
[1] = Determination of log P values; type: physicochemical; conditions: n-octanol/water 3 mL:3 mL, 100 µL radiotracer, gamma counter, triplicate samples
Summary of the method: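 Radiotracer (100 µL; 99mTc labeling by stannous-tartrate exchange at 100°C, 20 min) was added to equal volumes (3 mL each) of n-octanol and water, stirred vigorously and centrifuged. Triplicate samples from each phase were gamma-counted to give the partition ratio and log P.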

[2] = test system: PC-3 human prostate carcinoma cells; assay: In vitro cell binding assay with increasing cold conjugate; type: cell-based; conditions: 120 min
Summary of the method: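 PC3 androgen-independent cells were grown in RPMI 1640 with 10% (v/v) fetal calf serum at 37°C, 5% CO2, harvested near confluency by trypsinization, and seeded at 10^6 cells/well 24 h before assay. Wells received 90 pM 99mTc-labeled peptide with increasing cold conjugate (1 nM to 18 nM) and were incubated 120 min. Cell-associated radioactivity was gamma-counted.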

[3] = Biodistribution in healthy Swiss mice; type: in vivo; conditions: i.v. 0.1 mL/18.5 MBq, mean ± SD n = 6
Summary of the method: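 Male Swiss albino mice (20 - 25 g) received 99mTc-labeled conjugate by tail vein (0.1 mL/18.5 MBq). Six mice per time point were killed by cervical dislocation at 5, 30, 90 and 240 min. Organs were excised, weighed and counted on a NaI(Tl) gamma counter; stomach and intestine were counted after removing luminal contents. %ID/g was calculated using injected-dose activity as standard; mean ± SD.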

PC-3 tumors [4] = assay: Biodistribution in Nude mice bearing PC-3 tumors; type: in vivo; conditions: for Blood uptake / Bone uptake / Heart uptake / Lung uptake / Muscle uptake / Spleen uptake / Stomach uptake / Tumor uptake: mean ± SD n = 6
Summary of the method: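 Athymic male nude mice (16 - 20 g) received 5.0×10^6 PC3 cells subcutaneously in the upper back; tumors grew 2–3 weeks to about 1 cm diameter. 99mTc-labeled conjugate was given by tail vein and biodistribution evaluated at 30 and 90 min post-injection; blocking groups were coinjected with excess cold conjugate. Organs were excised, weighed and gamma-counted; %ID/g was computed against injected-dose activity; mean ± SD, n = 6.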

PC-3 tumors [5] = type: in vivo; conditions: PC-3 tumor-bearing mice
[6] = cited from earlier work
DU-145 prostate cells = conditions: cited from earlier work
PC-3 cells = conditions: cited from earlier work

## FRPNRAQDYNTNK-SAMA-G-G-G-Ahx-NH2 [99mTc-SAMA-G3-Ahx-DUP-1]
[1]
  partition ratio: 0.00389
[2]; 90 pM 99mTc-labeled peptide, no cold peptide, 37°C
  Radioactivity associated with PC3 tumor cells (binding): ~1.97%
[2]; cold conjugate increased 0 to 18 nM, 90 pM tracer
  decrease of binding with cold peptide: 63%
[3]; 5 min
  Blood uptake: 1.21±0.02 %ID/g
  Bone uptake: 0.84±0.17 %ID/g
  Heart uptake: 0.82±0.14 %ID/g
  Kidney uptake: 22.62±2.03 %ID/g
  Liver uptake: 12.31±2.19 %ID/g
  Lung uptake: 1.48±0.23 %ID/g
  Muscle uptake: 0.77±0.06 %ID/g
  Pancreas uptake: 1.44±0.33 %ID/g
  Spleen uptake: 1.37±0.18 %ID/g
[3]; 30 min
  Blood uptake: 0.43±0.06 %ID/g
  Bone uptake: 0.20±0.01 %ID/g
  Heart uptake: 0.24±0.07 %ID/g
  Kidney uptake: 21.06±0.41 %ID/g
  Liver uptake: 8.58±1.75 %ID/g
  Lung uptake: 0.73±0.16 %ID/g
  Muscle uptake: 0.14±0.04 %ID/g
  Pancreas uptake: 0.18±0.11 %ID/g
  Spleen uptake: 0.28±0.07 %ID/g
[3]; 90 min
  Blood uptake: 0.08±0.01 %ID/g
  Bone uptake: 0.05±0.02 %ID/g
  Heart uptake: 0.04±0.01 %ID/g
  Kidney uptake: 7.28±2.07 %ID/g
  Liver uptake: 1.57±0.57 %ID/g
  Lung uptake: 0.15±0.037 %ID/g
  Muscle uptake: 0.51±0.01 %ID/g
  Pancreas uptake: 0.05±0.01 %ID/g
  Spleen uptake: 0.09±0.03 %ID/g
[3]; 240 min
  Blood uptake: 0.05±0.01 %ID/g
  Bone uptake: 0.05±0.01 %ID/g
  Heart uptake: 0.03±0.02 %ID/g
  Kidney uptake: 3.22±0.43 %ID/g
  Liver uptake: 1.53±0.64 %ID/g
  Lung uptake: 0.13±0.07 %ID/g
  Muscle uptake: 0.17±0.07 %ID/g
  Pancreas uptake: 0.04±0.01 %ID/g
  Spleen uptake: 0.07±0.02 %ID/g
PC-3 tumors [4]; 30 min post-injection
  Uptake ratio Tumor/blood: 1.23
  Uptake ratio Tumor/muscle: 3.15
  Blood uptake: 0.69±0.14 %ID/g
  Bone uptake: 0.31±0.08 %ID/g
  Heart uptake: 0.41±0.02 %ID/g
  Lung uptake: 1.24±0.43 %ID/g
  Muscle uptake: 0.27±0.27 %ID/g
  Spleen uptake: 0.56±0.13 %ID/g
  Stomach uptake: 1.05±0.07 %ID/g
  Tumor uptake: 0.85±0.19 %ID/g
PC-3 tumors [4]; 90 min post-injection
  Uptake ratio Tumor/blood: 1.78
  Uptake ratio Tumor/muscle: 1.32
  Blood uptake: 0.23±0.06 %ID/g
  Bone uptake: 0.30±0.05 %ID/g
  Heart uptake: 0.10±0.10 %ID/g
  Lung uptake: 0.34±0.27 %ID/g
  Muscle uptake: 0.31±0.11 %ID/g
  Spleen uptake: 0.54±0.19 %ID/g
  Stomach uptake: 0.72±0.27 %ID/g
  Tumor uptake: 0.41±0.11 %ID/g
PC-3 tumors [5]; 30 min post-injection
  cold conjugate-blocked tumor uptake: 82%
PC-3 tumors [5]; 90 min post-injection
  cold conjugate-blocked tumor uptake: 83%

## FRPNRAQDYNTN [DUP-1]
[6]
  serum stability: serum-instable
DU-145 prostate cells
  binding to DU-145 prostate cells: high affinity
PC-3 cells
  binding to PC-3 cells: high affinity

From publication PMC3275116 (Clinics, 2012)
